For seven compounds, MNTC, IC50 and inhibition results are on record in ChEMBL document CHEMBL1764962, “Selective biocatalytic aminolysis of (±)-epichlorohydrin: synthesis and ICAM-1 inhibitory activity of (S)-(+)-3-arylamino-1-chloropropan-2-ols” (Bioorg Med Chem, 2011).

Values after ≈ are worked out from the molar mass of the structure shown.

A short description of series [1]: Toxicity in human HUVEC assessed as maximum tolerable dose by trypan blue exclusion assay. Format: cell-based. The conditions noted are these: HUVEC cells, read-out: MTD. The essentials: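 Primary human umbilical vein endothelial cells were isolated by mild trypsinization. They were grown in M199 with 15% heat-inactivated FCS, 2 mM L-glutamine, penicillin/streptomycin, amphotericin B, endothelial cell growth factor and heparin. Cells were subcultured at confluence with trypsin–EDTA and used at passages three to four. Viability was scored by trypan blue exclusion.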

Series [2] concerns HUVEC. In words: Antiinflammatory activity in human HUVEC assessed as inhibition of TNF-alpha-induced ICAM-1 expression by modified ELISA. Format: functional, cell-based. In a few lines:
(§1)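 Primary human umbilical cord endothelial cells were isolated by mild trypsinization and grown in M199 with 15% heat-inactivated FCS, L-glutamine, antibiotics, endothelial cell growth factor and heparin, then used at passages 3–4. Cells were preincubated with compound, then given TNF-α (10 ng/ml) for 16 h and fixed with glutaraldehyde. Surface ICAM-1 was measured by cell-ELISA using anti-ICAM-1 mAb overnight at 4 °C, HRP anti-mouse secondary and OPD substrate (pH 4.5), reading A490.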
(An ELISA detects its analyte on a solid surface through an enzyme-linked reagent.)

For series [3], the system named is HUVEC. In words: Antiinflammatory activity in human HUVEC assessed as inhibition of TNF-alpha-induced ICAM-1 expression at maximum tolerable dose of 40 ug/ml by modified ELISA. Format: functional. The essentials: as §1
Series [4] has as its system HUVEC. In words: Antiinflammatory activity in human HUVEC assessed as inhibition of TNF-alpha-induced ICAM-1 expression at maximum tolerable dose of 30 ug/ml by modified ELISA. Format: functional. The essentials: as §1
Setting [5] is: Homo sapiens, HUVEC, read-out: IC50.

As a reminder, the IC50 is the midpoint of a concentration-inhibition curve. In general, inhibition refers to how much of the control response was suppressed. For the compound `O[C@H](CCl)CNc1ccccc1Cl`, the MNTC in series [1] was 40 µg/mL. Also, the IC50 in the series with HUVEC [2] (setting [5]) was 33.1 µg/mL (≈ 150 µM). The inhibition at 40 µg/mL with HUVEC [3] worked out at 86%.
On to `O[C@H](CCl)CNc1ccc(Br)cc1`, for which the MNTC in series [1] was 40 µg/mL. For the same compound, the IC50 with HUVEC [2] (setting [5]) came out at 31.6 µg/mL (≈ 119 µM). The inhibition at 40 µg/mL in the series with HUVEC [3] amounted to 76%.
For `COc1ccc(OC)c(NC[C@H](O)CCl)c1`, in series [1], the MNTC was 30 µg/mL. In addition, the inhibition at 30 µg/mL in the series with HUVEC [4] came out at 40%. For the same compound, in the series on HUVEC [2] (huvec), the IC50 result was “Not Active”.
Turning to `O[C@H](CCl)CNc1ccccc1`, the MNTC in series [1] came out at 30 µg/mL. In the series with HUVEC [4], the inhibition at 30 µg/mL stood at 38%. Moreover, the IC50 in the series on HUVEC [2] (setting [5]) amounted to 39.8 µg/mL (≈ 214 µM).
For the compound `O[C@H](CCl)CNc1cccc(Cl)c1`, the MNTC in series [1] was determined as 30 µg/mL. The inhibition at 30 µg/mL in the series on HUVEC [4] was 24%. For the same compound, in the series with HUVEC [2] (huvec), the IC50 entry was “Not Active”.
`O[C@H](CCl)CNc1ccc(Cl)cc1`: the MNTC in series [1] came out at 30 µg/mL. In addition, the inhibition at 30 µg/mL with HUVEC [4] stood at 60%. Besides, the IC50 with HUVEC [2] (setting [5]) amounted to 28.8 µg/mL (≈ 131 µM).
In the case of `Cc1ccc(NC[C@H](O)CCl)cc1`, in series [1], the MNTC came out at 40 µg/mL. For the same compound, the IC50 in the series with HUVEC [2] (setting [5]) was 28.8 µg/mL (≈ 144 µM). Further, in the series on HUVEC [3], the inhibition at 40 µg/mL is 81%.
